Assay results: ChEMBL document CHEMBL2157942, “ortho-Quinone tanshinones directly inhibit telomerase through an oxidative mechanism mediated by hydrogen peroxide” (Bioorg Med Chem Lett, 2011)
The source made the active and inactive calls. The calls are words filed in the database; no cut-off is given here.

How the values were obtained:
[1] = molecular target: T1, Telomerase reverse transcriptase (Homo sapiens, UniProt O14746); test: Inhibition of human recombinant telomerase activity in rabbit reticulocytes at 50 uM after 90 mins by telomerase assemblage gel electrophoresis; type: cell-based
T1 sequence (O14746 whole entry): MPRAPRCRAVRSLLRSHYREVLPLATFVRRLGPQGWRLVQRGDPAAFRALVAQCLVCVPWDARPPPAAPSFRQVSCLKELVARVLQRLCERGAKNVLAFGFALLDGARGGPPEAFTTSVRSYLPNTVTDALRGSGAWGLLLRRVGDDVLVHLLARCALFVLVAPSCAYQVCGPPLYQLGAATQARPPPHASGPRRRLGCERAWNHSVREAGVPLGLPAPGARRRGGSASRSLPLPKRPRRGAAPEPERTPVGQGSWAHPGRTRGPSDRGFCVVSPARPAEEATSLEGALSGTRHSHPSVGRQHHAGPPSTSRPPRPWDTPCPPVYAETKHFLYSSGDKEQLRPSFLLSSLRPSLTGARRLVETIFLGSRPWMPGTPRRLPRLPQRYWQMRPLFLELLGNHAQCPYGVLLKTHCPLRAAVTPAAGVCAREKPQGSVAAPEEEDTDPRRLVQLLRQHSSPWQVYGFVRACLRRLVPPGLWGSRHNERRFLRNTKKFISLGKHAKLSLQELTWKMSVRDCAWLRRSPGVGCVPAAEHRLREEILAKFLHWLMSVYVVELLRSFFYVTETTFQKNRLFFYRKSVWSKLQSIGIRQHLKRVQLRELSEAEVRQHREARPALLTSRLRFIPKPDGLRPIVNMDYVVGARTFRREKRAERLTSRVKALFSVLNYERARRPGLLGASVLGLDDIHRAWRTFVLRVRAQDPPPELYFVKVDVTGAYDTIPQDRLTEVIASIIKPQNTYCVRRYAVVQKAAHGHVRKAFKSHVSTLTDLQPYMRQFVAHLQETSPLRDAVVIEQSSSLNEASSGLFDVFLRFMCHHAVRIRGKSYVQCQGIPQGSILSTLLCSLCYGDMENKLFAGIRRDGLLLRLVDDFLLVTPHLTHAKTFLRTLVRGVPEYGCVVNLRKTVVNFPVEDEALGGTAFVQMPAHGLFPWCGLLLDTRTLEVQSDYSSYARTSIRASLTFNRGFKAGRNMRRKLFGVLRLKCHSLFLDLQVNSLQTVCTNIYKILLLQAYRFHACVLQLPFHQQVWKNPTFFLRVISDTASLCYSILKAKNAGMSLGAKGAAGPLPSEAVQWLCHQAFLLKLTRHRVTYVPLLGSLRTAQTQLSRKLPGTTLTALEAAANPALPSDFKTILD
Summary of the method: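 Assembly format: hTERT translated in rabbit reticulocyte lysate was incubated 1.5 h with in vitro transcribed hTER in the presence of inhibitor. Activity was then read by direct primer extension, with products resolved by gel electrophoresis and imaged by phosphorimaging. Products were normalized to a 100 nt 32P-labeled oligonucleotide loading control, and percent activity was calculated against a DMSO carrier control.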

[2] = molecular target: T1, Telomerase reverse transcriptase; test: Inhibition of human recombinant telomerase activity in rabbit reticulocytes after 90 mins by telomerase assemblage gel electrophoresis; type: cell-based
Summary of the method: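 hTERT translated in rabbit reticulocyte lysate, then incubated 1.5 h with in vitro transcribed hTER in the presence of inhibitor (DMSO carrier). Activity was read by direct primer extension, with products resolved on gel and phosphorimaged. Signal was normalized to a 100 nt 32P-labeled DNA loading control, and percent activity was taken versus the DMSO-only control.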

[3] = molecular target: T1, Telomerase reverse transcriptase; test: Inhibition of pre-assembled human recombinant telomerase activity in rabbit reticulocytes after 90 mins by gel electrophoresis method based direct primer extension assay; type: cell-based
Summary of the method: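 Telomerase was first reconstituted in rabbit reticulocyte lysate from hTERT and hTER, then assayed post-assembly by direct primer extension with inhibitor present. Products were gel-resolved, phosphorimaged and normalized to a 32P-labeled 100 nt oligonucleotide loading control. Percent activity was taken relative to the DMSO carrier control.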

[4] = molecular target: T1, Telomerase reverse transcriptase; conditions: 50 uM
[5] = molecular target: T1, Telomerase reverse transcriptase; conditions: 50 uM; remark: listed apart in the source
[6] = molecular target: T1, Telomerase reverse transcriptase; conditions: 50 uM; remark: listed apart in the source
MCF7 = test: Cytotoxicity against telomerase positive human MCF7 cells after 96 hrs by SRB assay; type: functional, cell-based; conditions: MCF7, 96 h
PC-3 = test: Cytotoxicity against telomerase positive human PC3 cells after 96 hrs by SRB assay; type: functional, cell-based; conditions: PC-3, 96 h
[7] = Cytotoxicity against telomerase negative human GM847 cells after 96 hrs by SRB assay; type: functional, cell-based; conditions: GM847, 96 h
SAOS-2 = test: Cytotoxicity against telomerase negative human Saos2 cells after 96 hrs by SRB assay; type: functional, cell-based; conditions: SAOS-2, 96 h
[8] = Induction of ROS generation assessed as hydrogen peroxide production in PBS buffer at 20 uM in presence of 5 nM of DTT; type: physicochemical; conditions: in the assay text read “5 mM of DTT” for “5 nM of DTT”, TDE = time-dependent effect
Summary of the method: (§1)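 Compound at 20 µM incubated in PBS for set times under three conditions: no DTT, with 5 mM DTT, or with 5 mM DTT plus 30 U catalase. Hydrogen peroxide was measured with a commercial hydrogen peroxide kit. Two independent experiments; mean and standard deviation reported.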

[9] = Induction of ROS generation assessed as hydrogen peroxide production in PBS buffer at 20 uM in absence of DTT; type: physicochemical; summary of the method: as §1
[10] = Induction of ROS generation assessed as hydrogen peroxide production in PBS buffer at 20 uM in presence of 5 nM of DTT in presence of 30U catalase; type: physicochemical; conditions: in the assay text read “5 mM of DTT” for “5 nM of DTT”; summary of the method: as §1
[11] = molecular target: T1, Telomerase reverse transcriptase; conditions: MCF7, 3 uM

For `C[C@H]1COC2=C1C(=O)C(=O)c1c2ccc2c1CCCC2(C)C`, the inhibition [1] was 75%.
`Cc1cccc2c1ccc1c3occ(C)c3c(=O)oc21` gave an inhibition [1] of 25%.
`Cc1coc2c1C(=O)C(=O)c1c-2ccc2c(C)cccc12` gave an inhibition [1] of 65%.
For `O=C1C(=O)c2ccccc2-c2ccccc21` [9,10-PHENANTHRENEQUINONE], the IC50 [2] was 5000 nM, the IC50 [3] was 500 nM and the inhibition [4] was 35%. For the same compound, the inhibition [5] was greater than 95% and the inhibition [6] was “inactive”.
`Cc1coc2c1C(=O)C(=O)c1c-2ccc2c1CCCC2(C)C` [TANSHINONE IIA] gave an inhibition [1] of 75%, an IC50 [2] of 5000 nM and an EC50 (MCF7) of 900 nM. It also gave an EC50 (PC-3) of 1200 nM, an EC50 [7] greater than 20000 nM and an EC50 (SAOS-2) greater than 20000 nM. For the same compound, the IC50 [3] was 500 nM, the Activity [8] was “tde” and the Activity [9] was “Not Active”. The Activity [10] was “Not Active” and the inhibition [11] was 50%.
